Assay results published in ChEMBL document CHEMBL1134345, “Coumarin and chromen-4-one analogues as tautomerase inhibitors of macrophage migration inhibitory factor: discovery and X-ray crystallography” (J Med Chem, 2001).

molecular target: T1, Macrophage migration inhibitory factor (Homo sapiens, UniProt P14174); test: Binding activity towards the active site of macrophage migration inhibitory factor (MIF)
T1 sequence (P14174 whole entry): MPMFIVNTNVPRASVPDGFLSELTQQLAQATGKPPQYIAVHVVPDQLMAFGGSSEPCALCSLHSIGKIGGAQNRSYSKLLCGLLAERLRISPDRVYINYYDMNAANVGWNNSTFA

SMILES	Kd [µM]
CCCCCCSC[C@H](NC(=O)CC[C@H](N)C(=O)O)C(=O)NCC(=O)O	2500

molecular target: T1, Macrophage migration inhibitory factor; test: Inhibitory activity against tautomerase macrophage migration inhibitory factor (MIF)
In short: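 Recombinant human MIF at 4 ug/mL final, in sodium phosphate buffer pH 6.0. Inhibitors were added in DMSO (1% v/v final). The reaction was started with freshly made D-dopachrome (D-DOPA oxidized with periodate, 1:2) at 0.25–0.5 mM. The A475 decrease was followed for 10 min. Initial rates were corrected for the uncatalyzed rate without MIF. Ki came from three-dimensional nonlinear regression.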

SMILES	Ki [µM]	IC50 [µM]
O=C(O)/C=C/c1ccc(O)cc1F	2.6	
O=C(COC(=O)c1cc2ccccc2oc1=O)c1ccccc1	1.6	
N#Cc1cc2ccc(O)cc2oc1=O	2.9	
O=c1oc2cc(O)ccc2cc1-c1nc(-c2ccc3c(c2)OCO3)cs1	1.5	
CN(C)c1ccc(/C=C2\C(=O)Oc3ccccc3C2=O)cc1	6.2	
CC(=O)c1cc2ccc(O)cc2oc1=O	4.3	
O=c1oc2ccccc2cc1-c1csc(-c2cc3ccc(O)cc3oc2=O)n1	0.28	
CCOC(=O)CC(=O)c1cc2ccc(O)cc2oc1=O	5.8	
O=c1oc2cc(O)ccc2cc1-c1ccccc1	0.47	
CCCCCCSC[C@H](NC(=O)CC[C@H](N)C(=O)O)C(=O)NCC(=O)O		3300
Cc1nc(-c2cc3ccc(O)cc3oc2=O)cs1	2.1	
Cc1csc(-c2cc3ccc(O)cc3oc2=O)n1	3.1	
NC(=S)c1cc2ccc(O)cc2oc1=O	0.55	
CCCCCCS [HEXANETHIOL]		17.4
